Screening data: PubChem BioAssay, SRMLSC
The sample as a whole holds a higher share of hits than the screen did.
PTEN del growth – growth suppression of PTEN-null HCT116, primary screen, cell-based, CellTiter-Glo | HCT116 PTEN-null viability, 60 h; active compounds read low | viability, % at 10 µM | actives 1.2% (n = 140,000) | AID 827, 2007;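 active means viability at or below a set limit, 4 SD under the median of all tested compounds, cut at about 3.7% in these data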;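 further: PTEN knockout HCT116 line with beta catenin targeted HCT116 as companion control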
Lung fibro prol – antiproliferative effect on LL 47 fibroblasts – human, LL 47 cells, CellTiter-Glo luminescence, primary screen. LL 47 human lung fibroblast viability, ATP luminescence; active compounds read low. viability, % at 10 µM. actives 1.1% (n = 85,000). AID 719, 2007;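 active means viability at or below 50% in the single dose screen; inactive means viability above 50%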;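 further: compound exposure lasted 72 h before the ATP readout; 100% = median luminescence of untreated cell-only wells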
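Assay system: human lung fibroblast line LL 47, low passage. Input: 1,150 fibroblasts seeded per well. Times: overnight cell rest, 72 h compound treatment at 37 °C. Evaluation: % viability of median cell-only signal. Technique: luminescent ATP detection, CellTiter-Glo. Control set: cell-only wells, no compound.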
bCat KO growth – primary screen for growth suppressors in beta-catenin knockout HCT116 cells (colon tumor, human). HCT116 beta-catenin knockout viability, CellTiter-Glo, 60 h; active compounds read low. viability, % at 10 µM. actives 1.5% (n = 140,000). AID 818, 2007;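 active means viability at or under a set limit, the compound median less 4 SD, cut at about 6% in these data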;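 further: 0% = Hyamine 1622 control at 20 µM and 100% = untreated cell control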
H69AR inhibit – proliferation blockers of H69AR lung cancer cells, primary screen, cell-based, human, 86K library. H69AR lung tumor viability, ATP luminescence, 72 h; active compounds read low. viability, % at 10 µM. actives 6% (n = 85,000). AID 598, 2007;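 active means viability at or below 40%; inactive means viability above 40%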;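 further: multidrug resistant small cell line overexpressing MRP-1 efflux transporter; 100% = mean luminescence of untreated control wells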
HUVEC prolif 384 – inhibitors of HUVEC proliferation, primary screen, cell-based, 384-well; actives 1.1% (n = 86,000); CellTiter-Glo luminescence, 72 h; active compounds read low; viability, % at 10 µM (by protocol);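 active means viability at or below 30%; inactive means viability above 30%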;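 further: 100% = median luminescence of DMSO-only cell control wells on each plate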
Starred values were filed as active, the others as inactive; . = no result shown.

SMILES | PTEN del growth | Lung fibro prol | bCat KO growth | H69AR inhibit | HUVEC prolif 384
COc1ccc(/C=C2\CN(Cc3ccccc3)C/C(=C\c3ccc(OC)cc3)C2=O)cc1 | 1.6* | . | 1.7* | . | .
COc1ccc(N(CC(=O)Nc2cc(C)ccc2OC)S(=O)(=O)c2c(C)noc2C)cc1 | 34 | 82 | 31 | 13* | 59
CCN1/C(=C/c2ccc3ccccc3[n+]2CC)C=Cc2ccccc21 | 1.5* | 18* | 1.8* | 2.2* | 45
CCOC(=O)C1=C(c2ccccc2)Nc2ncnn2C1c1cccc(OC)c1OC (stereo not given) | 85 | 91 | 91 | 39* | 88
Cc1ccc(S(=O)(=O)n2c3ccc(F)cc3c3nc(C)sc32)cc1 | 80 | . | 72 | . | .
CC1(C)CC(=O)c2cc(C(=O)NCc3ccco3)c(=O)n(-c3ccccc3)c2C1 | 91 | 94 | 92 | 30* | 78
Cc1cccc2[nH]c(-c3ccc(NC(=O)c4ccco4)cc3)nc12 | 92 | 109 | 88 | 35* | 94
Cc1nc([N+](=O)[O-])c(Br)n1CC(=O)c1ccccc1 | 33 | 87 | 47 | 35* | 77
CN1CCN(c2nc(-c3ccccc3)c3cc(Cl)ccc3n2)CC1 | 44 | 72 | 56 | 39* | 49
Cc1cc(NC(=O)Nc2cccc(C(F)(F)F)c2)no1 | 85 | 99 | 80 | 98 | 87
CN(C)S(=O)(=O)c1ccc(Cl)c(C(=O)OCC(=O)NC(=O)c2cccn2C)c1 | 94 | . | 94 | . | .
CCOc1cnn(-c2cc(Oc3ccc(C)cc3)ncn2)c(=O)c1Cl | 90 | . | 88 | . | .
Cc1sc2nc(SCC(=O)NCc3ccco3)n(-c3ccccc3)c(=O)c2c1C | 89 | 88 | 92 | 55 | 80
COc1ccc(/C=N/NC(=O)c2c(-c3ccccc3)noc2C)cc1 | 96 | . | 105 | . | .
Cc1cc2oc(=O)cc(CN3CCN(C/C=C/c4ccccc4)CC3)c2cc1O | 2.8* | . | 2.3* | . | .
COc1cc2c(cc1NC(=O)c1cccnc1)oc1ccccc12 | 85 | 84 | 88 | 35* | 64
COc1ccc(NC(=O)C2CCCCN2CC(=O)OCc2ccccc2)cc1OC (stereo not given) | 97 | 102 | 105 | 93 | 95
Cc1ccc(C2Oc3ccccc3C3=C2C(c2cccs2)n2ncnc2N3)cc1 (stereo not given) | 23 | 44* | 26 | 18* | 66
CCC1(C)CC(c2nc(-c3ccc(OC)cc3)cs2)CCS1 (stereo not given) | 72 | . | 76 | . | .
COc1ccc(OCC(O)Cn2c(Br)nc3c2c(=O)[nH]c(=O)n3C)cc1 (stereo not given) | 19 | 98 | 28 | 35* | 94
CCOC(=O)c1c(NC(=O)c2ccc(Cl)s2)sc(C)c1C | . | 100 | . | 33* | 76
COC(=O)c1cc2ccsc2n1CC(=O)N(C)C1CCCCC1 | 91 | 96 | 91 | 76 | 101
Cc1nnc(SCCn2c(N3CC(C)CC(C)C3)nc3c2c(=O)[nH]c(=O)n3C)s1 (stereo not given) | 90 | 102 | 95 | 90 | 89
Cc1nn(Cc2ccccc2)c(C)c1NC(=O)CSc1nc2sc3c(c2c(=O)n1C)CCC3 | . | 93 | . | 44 | 97
O=C(CCc1ccccc1)Nc1nnc(-c2cccs2)o1 | 105 | 98 | 95 | 102 | 87
SMILES | PTEN del growth | Lung fibro prol | bCat KO growth | H69AR inhibit | HUVEC prolif 384
CCOc1cc(CNC2CCCC2)cc(Cl)c1OCc1ccc(F)cc1 | 0.9* | . | 0.9* | . | .
CCOc1ccc(CNc2ccc(N3CCCC3)cc2)cc1 | 6 | 84 | 4.5* | 1.8* | 90
CCCCC(=O)Nc1ccc(NC(=O)c2ccccc2[N+](=O)[O-])cc1OC | 99 | . | 93 | . | .
COc1ccc(C2c3c(oc4ccccc4c3=O)C(=O)N2CCN2CCOCC2)cc1OC (stereo not given) | . | 99 | . | 83 | 102
COc1cc2c(=O)n(Cc3ccccc3)c(=O)n(CC(=O)C(C)(C)C)c2cc1OC | . | 95 | . | 90 | 84
Cc1cccc(C)c1OCC(=O)Nc1oc(-c2ccccc2)c(-c2ccccc2)c1C#N | . | 96 | . | 27* | 68
